Assays:
Phosphodiesterase 4 [1] = target: T1, Phosphodiesterase 4 (Homo sapiens, UniProt P27815+Q08499+Q07343+Q08493); assay: Inhibition of sarcoplasmic reticulum Phosphodiesterase 4; assay type: protein assay, Canis lupus familiaris
Phosphodiesterase 4 [2] = target: T1, Phosphodiesterase 4; assay: (§1) Displacement [3H]LY-186,126 from phosphodiesterase 4 of myocardial vesicles; assay type: tissue-based, Canis lupus familiaris, Myocardium
Method in brief: (§2)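 Canine ventricular myocardial vesicles (mixed sarcolemmal and SR; stored at –80 °C), about 100 μg protein, incubated 60 min at 25 °C in 50 mM Tris-Cl pH 7.4, 5 mM MgCl2, 0.01% BSA with 10 nM [3H]-LY186126 (79.2 Ci/mmol). Competitors in DMSO were tested at 0.003–100 μM in half-log steps. Samples were filtered on GF/C and washed with cold phosphate. Specific binding is the part displaced by 100 μM indolidan. Run in triplicate; Ki from nonlinear least-squares fits.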

Phosphodiesterase 4 [3] = target: T1, Phosphodiesterase 4; assay: Binding affinity for Phosphodiesterase 4 of canine myocardial vesicles; assay type: protein assay, Canis lupus familiaris; settings: target entry is the homologue from another species; method in brief: as §2
Phosphodiesterase 4 [4] = target: T1, Phosphodiesterase 4; assay: Binding affinity for sarcoplasmic reticulum phosphodiesterase 4 of canine ventricle; assay type: protein assay, Canis lupus familiaris; settings: target entry is the homologue from another species
[5] = as §1; assay type: tissue-based, Canis lupus familiaris, Myocardium; method in brief: as §2

| Structure (SMILES) | IC50 (Phosphodiesterase 4 [1]) | Ki (Phosphodiesterase 4 [2]) | also measured |
| --- | --- | --- | --- |
| CN1C(=O)C(C)(C)c2cc(C3=NNC(=O)CC3)ccc21 | 760 nM |  |  |
| CC1CC(=O)NN=C1c1ccc2c(c1)C(C)(C)C(=O)N2 (centres undefined) |  | 0.54 nM |  |
| O=C1CCC(c2ccc3c(c2)CCC(=O)N3)=NN1 |  |  | Ki [5]: 2.5 nM |

Second part, led by results:

| IC50 (Phosphodiesterase 4 [1]) | Ki (Phosphodiesterase 4 [2]) | Structure (SMILES) | also measured |
| --- | --- | --- | --- |
|  | 61400 nM | CN1N=C(c2ccc3c(c2)CC(=O)N3)CCC1=O |  |
| 150 nM | 5.4 nM | CC1(C)C(=O)Nc2ccc(C3=NNC(=O)CC3)cc21 [INDOLIDAN] |  |
| 120 nM |  | CC1CC(=O)NN=C1c1ccc2c(c1)C(C)(C)C(=O)N2C (centres undefined) | Kd (Phosphodiesterase 4 [3]): 4.1 nM; Kd (Phosphodiesterase 4 [4]): 3.9 nM |

— ChEMBL document CHEMBL1124692, “Synthesis of a tritium-labeled indolidan analogue and its use as a radioligand for phosphodiesterase-inhibitor cardiotonic binding sites” (J Med Chem, 1989)
